In ChEMBL document CHEMBL3352671, “Inhibitory and mechanistic investigations of oxo-lipids with human lipoxygenase isozymes” (Bioorg Med Chem, 2014):
Active and inactive are the calls of the source. The rule behind the calls is not given here.

What was measured:
[1] = molecular target: T1, Polyunsaturated fatty acid lipoxygenase ALOX15 (Homo sapiens, UniProt P16050); assay: Irreversible inhibition of human reticulocyte 15-lipoxygenase-1 by assessed as equilibrium inhibitor constant
T1 sequence (P16050 whole entry): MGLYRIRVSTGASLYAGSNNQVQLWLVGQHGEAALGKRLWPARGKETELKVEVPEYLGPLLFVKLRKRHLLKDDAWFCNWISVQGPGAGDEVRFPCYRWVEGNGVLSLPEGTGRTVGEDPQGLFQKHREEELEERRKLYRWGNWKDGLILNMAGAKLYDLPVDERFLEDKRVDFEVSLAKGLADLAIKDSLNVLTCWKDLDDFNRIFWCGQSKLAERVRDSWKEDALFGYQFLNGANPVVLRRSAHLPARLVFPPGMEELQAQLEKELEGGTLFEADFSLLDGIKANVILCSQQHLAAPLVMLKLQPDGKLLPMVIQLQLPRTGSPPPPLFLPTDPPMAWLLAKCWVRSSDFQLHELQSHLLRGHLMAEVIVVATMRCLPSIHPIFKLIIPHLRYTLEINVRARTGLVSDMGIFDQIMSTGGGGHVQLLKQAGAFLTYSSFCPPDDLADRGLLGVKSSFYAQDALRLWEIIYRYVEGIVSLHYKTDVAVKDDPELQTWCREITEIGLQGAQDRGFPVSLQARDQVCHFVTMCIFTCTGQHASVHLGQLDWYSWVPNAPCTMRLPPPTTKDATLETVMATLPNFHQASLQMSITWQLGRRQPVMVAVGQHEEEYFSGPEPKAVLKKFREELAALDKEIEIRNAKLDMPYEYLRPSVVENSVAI
Summary of the method: (§1)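 Time-dependent inactivation: h15-LOX-1 or s15-LOX-1 was incubated on ice with neat oxo-lipid oil (no solvent) at ≥5 concentrations for varied times. Residual activity was then measured under the UV 234 nm assay conditions for each enzyme and compared with an enzyme-only control. ka was taken as the slope of ln(% activity) versus time, and Ki and k2 from a replot of ka versus [I].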

[2] = molecular target: T1, Polyunsaturated fatty acid lipoxygenase ALOX15; assay: Inhibition of human reticulocyte 15-lipoxygenase-1 by UV-visible spectrophotometry
Summary of the method: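 Purified h15-LOX-1 (~60 nM total protein) in stirred 2 mL reactions at 23°C, 25 mM HEPES pH 7.5, 0.01% Triton X-100, 10 μM AA. Rate followed as conjugated diene formation at 234 nm. IC50 from at least five inhibitor concentrations by hyperbolic saturation fit, triplicate. Weak inhibitors approximated from one-point screen at 25 μM (triplicate).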

[3] = Inhibition of soybean 15-lipoxygenase-1 by UV-visible spectrophotometry; set-up: species or system Glycine max
Summary of the method: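 Soybean 15-LOX-1 (~2 nM) was assayed in 100 mM borate pH 9.2, 0.01% Triton X-100, 10 μM AA, stirred 2 mL at 23°C. Conjugated diene was read at 234 nm.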

[4] = molecular target: T2, Polyunsaturated fatty acid lipoxygenase ALOX12 (Homo sapiens, UniProt P18054); assay: Inhibition of human platelet 12-lipoxygenase by UV-visible spectrophotometry
T2 sequence (P18054 whole entry): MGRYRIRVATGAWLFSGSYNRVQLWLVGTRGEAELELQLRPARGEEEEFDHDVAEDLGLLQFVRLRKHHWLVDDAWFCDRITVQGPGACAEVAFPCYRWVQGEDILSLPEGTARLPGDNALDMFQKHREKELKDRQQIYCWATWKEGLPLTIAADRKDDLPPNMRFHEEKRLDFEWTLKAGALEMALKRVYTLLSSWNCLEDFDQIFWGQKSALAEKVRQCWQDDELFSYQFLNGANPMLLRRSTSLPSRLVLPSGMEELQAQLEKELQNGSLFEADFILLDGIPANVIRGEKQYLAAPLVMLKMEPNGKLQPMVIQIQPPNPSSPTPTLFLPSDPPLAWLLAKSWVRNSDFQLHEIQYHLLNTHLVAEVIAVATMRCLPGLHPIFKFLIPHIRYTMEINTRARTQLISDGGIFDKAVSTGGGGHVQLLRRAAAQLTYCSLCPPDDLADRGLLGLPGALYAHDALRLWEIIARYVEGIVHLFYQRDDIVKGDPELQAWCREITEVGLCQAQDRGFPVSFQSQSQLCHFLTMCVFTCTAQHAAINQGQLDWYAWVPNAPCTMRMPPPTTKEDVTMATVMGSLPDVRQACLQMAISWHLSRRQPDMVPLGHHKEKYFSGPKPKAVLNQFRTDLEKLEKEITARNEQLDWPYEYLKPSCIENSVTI
Summary of the method: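 h12-LOX (~100 nM total protein) in 25 mM HEPES pH 8.0, 0.01% Triton X-100, 10 μM AA, run as stirred 2 mL reactions at 23°C. Diene formation was read at 234 nm.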

[5] = molecular target: T3, Polyunsaturated fatty acid lipoxygenase ALOX15 (Oryctolagus cuniculus, UniProt P12530); assay: Inhibition of rabbit reticulocyte 15-LOX by UV-visible spectrophotometry
T3 sequence (P12530 whole entry): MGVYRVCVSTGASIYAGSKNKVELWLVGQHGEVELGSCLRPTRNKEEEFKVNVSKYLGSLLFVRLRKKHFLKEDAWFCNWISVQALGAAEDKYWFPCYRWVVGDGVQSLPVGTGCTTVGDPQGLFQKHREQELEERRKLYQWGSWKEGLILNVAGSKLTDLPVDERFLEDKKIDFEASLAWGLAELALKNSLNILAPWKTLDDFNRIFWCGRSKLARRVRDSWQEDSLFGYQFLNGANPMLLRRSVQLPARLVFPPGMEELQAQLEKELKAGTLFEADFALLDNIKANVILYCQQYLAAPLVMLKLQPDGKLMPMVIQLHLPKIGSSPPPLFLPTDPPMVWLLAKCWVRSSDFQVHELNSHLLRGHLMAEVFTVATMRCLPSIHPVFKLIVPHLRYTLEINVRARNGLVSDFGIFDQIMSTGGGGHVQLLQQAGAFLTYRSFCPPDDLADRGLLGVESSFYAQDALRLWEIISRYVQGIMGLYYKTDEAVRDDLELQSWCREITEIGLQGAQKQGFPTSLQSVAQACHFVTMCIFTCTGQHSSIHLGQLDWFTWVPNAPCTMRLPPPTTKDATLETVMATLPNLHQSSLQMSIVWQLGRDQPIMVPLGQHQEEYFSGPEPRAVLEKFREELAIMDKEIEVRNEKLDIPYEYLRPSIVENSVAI
Summary of the method: (§2)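 Enzyme was h15-LOX-2 (~200 nM) or rabbit 15-LOX (~50 nM), in 25 mM HEPES pH 7.5, 0.01% Triton X-100, 10 μM AA, stirred 2 mL at 23°C. Product was monitored at 234 nm.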

[6] = molecular target: T4, Polyunsaturated fatty acid 5-lipoxygenase (Homo sapiens, UniProt P09917); assay: Inhibition of human leukocyte 5-lipoxygenase by UV-visible spectrophotometry
T4 sequence (P09917 whole entry): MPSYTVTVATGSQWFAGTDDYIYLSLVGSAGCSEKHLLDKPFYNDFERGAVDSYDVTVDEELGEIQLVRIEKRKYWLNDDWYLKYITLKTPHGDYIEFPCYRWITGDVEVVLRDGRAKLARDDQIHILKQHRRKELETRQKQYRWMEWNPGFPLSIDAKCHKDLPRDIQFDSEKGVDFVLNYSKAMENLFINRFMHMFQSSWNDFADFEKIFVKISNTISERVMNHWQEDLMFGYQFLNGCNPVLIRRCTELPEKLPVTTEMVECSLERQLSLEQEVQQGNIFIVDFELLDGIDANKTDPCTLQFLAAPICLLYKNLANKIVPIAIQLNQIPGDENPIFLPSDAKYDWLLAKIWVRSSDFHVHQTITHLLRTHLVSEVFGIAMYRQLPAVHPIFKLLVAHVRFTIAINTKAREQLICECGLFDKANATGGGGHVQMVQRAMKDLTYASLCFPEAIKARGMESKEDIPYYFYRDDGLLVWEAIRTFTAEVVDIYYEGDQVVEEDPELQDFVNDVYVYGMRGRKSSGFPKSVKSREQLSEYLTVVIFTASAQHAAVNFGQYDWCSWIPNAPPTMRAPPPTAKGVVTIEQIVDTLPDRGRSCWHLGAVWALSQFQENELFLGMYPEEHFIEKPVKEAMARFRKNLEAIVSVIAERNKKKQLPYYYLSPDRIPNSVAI

[7] = molecular target: T5, Polyunsaturated fatty acid lipoxygenase ALOX15B (Homo sapiens, UniProt O15296); assay: Inhibition of human reticulocyte 15-lipoxygenase-2 by UV-visible spectrophotometry; conditions: in the assay text read “epithelial” for “reticulocyte”; summary of the method: as §2
T5 sequence (O15296 whole entry): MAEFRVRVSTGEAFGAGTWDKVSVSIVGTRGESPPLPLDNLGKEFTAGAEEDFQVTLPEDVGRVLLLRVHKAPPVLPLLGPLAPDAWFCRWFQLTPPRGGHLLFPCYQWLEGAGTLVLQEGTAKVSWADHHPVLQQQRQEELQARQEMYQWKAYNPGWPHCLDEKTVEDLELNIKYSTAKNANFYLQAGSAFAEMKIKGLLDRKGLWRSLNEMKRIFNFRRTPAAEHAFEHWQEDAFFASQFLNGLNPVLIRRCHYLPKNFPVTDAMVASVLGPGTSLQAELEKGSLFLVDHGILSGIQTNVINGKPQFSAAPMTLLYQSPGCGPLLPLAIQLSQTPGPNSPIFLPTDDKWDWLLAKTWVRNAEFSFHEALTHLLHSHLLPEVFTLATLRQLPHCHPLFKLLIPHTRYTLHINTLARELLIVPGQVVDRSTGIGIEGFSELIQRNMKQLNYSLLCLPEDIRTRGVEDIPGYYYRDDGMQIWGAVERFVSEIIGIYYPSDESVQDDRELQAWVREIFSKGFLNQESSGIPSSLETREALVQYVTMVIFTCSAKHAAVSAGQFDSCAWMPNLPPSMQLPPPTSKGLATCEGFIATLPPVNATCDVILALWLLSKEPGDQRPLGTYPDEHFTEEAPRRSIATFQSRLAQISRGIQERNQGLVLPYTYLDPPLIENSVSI

Glycine max = assay: Irreversible inhibition of soybean 15-lipoxygenase-1; summary of the method: as §1
[8] = molecular target: T6, Polyunsaturated fatty acid lipoxygenase ALOX12 (Homo sapiens) (UniProt P18054)
T6 sequence (whole entry): T2 sequence (P18054 whole entry)

[9] = molecular target: T6, Polyunsaturated fatty acid lipoxygenase ALOX12 (Homo sapiens); remark: listed apart in the source

Row | Ki [1] | IC50 [2] | IC50 [3] | IC50 [4] | IC50 [5] | IC50 ([6]; read-out: IC50) | IC50 [7] | IC50 [6] | Kic [8] | Kiuc [9] | SMILES | inhibition (Glycine max)
1 | 36.8 µM | 3 µM | > 100 µM | 8 µM | > 50 µM | > 50 µM | > 100 µM | – | – | – | CCCCC/C=C\CC(=O)/C=C/C=C\C/C=C\CCCC(=O)O | –
2 | – | > 25 µM | > 100 µM | 15 µM | > 25 µM | – | > 100 µM | Not Active | – | – | CCCCC/C=C\C/C=C\C/C=C\C=C\C(=O)CCCC(=O)O [5-OXO-ETE] | –
3 | – | > 25 µM | > 100 µM | 1 µM | > 50 µM | > 100 µM | > 100 µM | – | 0.087 µM | 2.1 µM | CCCCCC(=O)/C=C/C=C\C/C=C\C/C=C\CCCC(=O)O | –

Row | SMILES | Ki [1] | IC50 [2] | IC50 [3] | IC50 [4] | IC50 [5] | IC50 ([6]; read-out: IC50) | IC50 [7] | IC50 [6] | Kic [8] | Kiuc [9] | inhibition (Glycine max)
4 | CCCCCC(=O)/C=C/C=C\CCCCCCCC(=O)O | – | > 100 µM | > 100 µM | > 100 µM | > 100 µM | > 100 µM | > 100 µM | – | – | – | inactive
